Assay results from ChEMBL document CHEMBL2169863, “Discovery, structure-activity relationship, and biological evaluation of noninhibitory small molecule chaperones of glucocerebrosidase” (J Med Chem, 2012).
Changes are numbered by the printed parent chain. Activity calls are given as the source filed them. Unless noted, no cut-off for these calls is given here.

Tests used:
[1] = Activation of alpha-galactosidase using 4-MU-alpha-galactose as substrate
[2] = target: Lysosomal alpha-glucosidase (Homo sapiens) (UniProt P10253); assay: Activation of alpha-glucosidase using 4-MU-alpha-glucose as substrate
[3] = target: T1, Lysosomal acid glucosylceramidase (Homo sapiens) (UniProt P04062); assay: Ratio of half-maximal activation concentration for wild type glucocerebrosidase to half-maximal activation concentration for wild type glucocerebrosidase in human spleen homogenate; type: tissue-based
T1 sequence (whole entry): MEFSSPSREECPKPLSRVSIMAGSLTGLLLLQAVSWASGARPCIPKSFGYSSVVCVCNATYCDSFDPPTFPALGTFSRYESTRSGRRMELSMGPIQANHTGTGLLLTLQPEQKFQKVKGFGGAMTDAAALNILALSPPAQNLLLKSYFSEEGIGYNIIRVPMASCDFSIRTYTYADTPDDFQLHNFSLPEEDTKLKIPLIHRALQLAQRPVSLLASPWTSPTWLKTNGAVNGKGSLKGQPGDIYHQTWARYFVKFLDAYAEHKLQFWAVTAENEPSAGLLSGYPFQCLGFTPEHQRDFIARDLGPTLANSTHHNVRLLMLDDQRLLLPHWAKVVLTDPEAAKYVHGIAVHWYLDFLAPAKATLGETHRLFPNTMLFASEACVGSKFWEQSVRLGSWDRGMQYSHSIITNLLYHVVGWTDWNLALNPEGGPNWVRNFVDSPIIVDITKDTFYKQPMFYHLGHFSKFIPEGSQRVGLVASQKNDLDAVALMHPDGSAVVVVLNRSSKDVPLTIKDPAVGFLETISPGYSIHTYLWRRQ

Homo sapiens = species on record: Homo sapiens; assay: Ratio of half-maximal activation concentration for glucocerebrosidase N370S (unknwon origin) to half-maximal activation concentration for glucocerebrosidase N370S in Gaucher patient spleen homogenate; type: tissue-based
[4] = target: T1, Lysosomal acid glucosylceramidase (Homo sapiens); assay: Activation of wild type glucocerebrosidase using resorufin beta-D-glucopyranoside as substrate incubated for 5 mins prior to substrate addition measured after 30 to 45 mins by fluorimetric analysis
Outline: (§1)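 Purified recombinant enzyme at 5 nM final: wt in citrate/KH₂PO₄ pH 5.9, N370S at pH 7, with 0.01% Tween-20. Compound was preincubated 5 min at room temperature. Resorufin β-D-glucopyranoside was 15 μM final for 30−45 min at 37 °C, stopped with Tris-HCl pH 8.0. Read-out was fluorescence at Ex 573/Em 610 nm.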

[5] = test system: T2, Lysosomal acid glucosylceramidase (Homo sapiens), P04062 [N409S]; assay: Activation of glucocerebrosidase N370S mutant using resorufin beta-D-glucopyranoside as substrate incubated for 5 mins prior to substrate addition measured after 30 to 45 mins by fluorimetric analysis; outline: as §1
T2 sequence (whole entry): T1 sequence (whole entry) with N409S

[6] = target: T1, Lysosomal acid glucosylceramidase (Homo sapiens); assay: Activation of wild type glucocerebrosidase in human spleen homogenate using resorufin beta-D-glucopyranoside as substrate incubated for 5 mins prior to substrate addition measured after 30 to 45 mins by fluorimetric analysis; type: tissue-based
Outline: (§2)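 Spleen homogenate (27 μg final) in pH 5 citrate/phosphate buffer with 0.01% Tween-20. Compound was titrated 0.5 nM to 58 μM and preincubated 5 min at room temperature. Resorufin β-D-glucopyranoside was 15 μM final, incubated 30−45 min at 37 °C and stopped with 1 M Tris-HCl pH 8.0. Read-out was fluorescence at Ex 573/Em 610 nm.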

[7] = test system: T2, Lysosomal acid glucosylceramidase (Homo sapiens), P04062 [N409S]; assay: Activation of glucocerebrosidase N370S mutant in Gaucher patient spleen homogenate using resorufin beta-D-glucopyranoside as substrate incubated for 5 mins prior to substrate addition measured after 30 to 45 mins by fluorimetric analysis; type: tissue-based; outline: as §2
[8] = test system: T2, Lysosomal acid glucosylceramidase (Homo sapiens), P04062 [N409S]; assay: Activation of Glucocerebrosidase N370S/N370S mutant translocation to lysosome in Gaucher patient dermal fibroblasts incubated for 6 days by LAMP2 colocalization-based laser scanning confocal microscopic analysis relative to vehicle-treated control
Outline: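 N370S/N370S Gaucher dermal fibroblasts were treated 6 days at 1, 5 or 25 μM, with DMSO vehicle control. Cells were fixed in 3% paraformaldehyde, permeabilized with Triton-X and stained with anti-GCase R386 (Alexa555), anti-LAMP-2 (Alexa488) and DAPI. Confocal imaging used constant laser settings, scoring GCase/LAMP-2 colocalization.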

[9] = test system: T2, Lysosomal acid glucosylceramidase (Homo sapiens), P04062 [N409S]; assay: Activation of glucocerebrosidase N370S mutant in Gaucher patient spleen homogenates using 4-methylumbelliferone-Glc as substrate assessed as half-maximal activation concentration incubated for 5 mins prior to substrate addition measured after 30 to 45 mins by fluorimetric analysis; type: tissue-based
Outline: (§3)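 Spleen homogenate (27 μg final) in pH 5 citrate/phosphate buffer with KCl, NaCl, MgCl₂ and 0.01% Tween-20. Compound was titrated 0.5 nM to 58 μM and preincubated 5 min at room temperature. Reaction used 1 mM 4MU-Glc for 30−45 min at 37 °C and was stopped with NaOH/glycine pH 10. Read-out was fluorescence at Ex 365/Em 440 nm. AC₅₀ is the average of N = 2.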

[10] = test system: T2, Lysosomal acid glucosylceramidase (Homo sapiens), P04062 [N409S]; assay: Activation of glucocerebrosidase N370S mutant using 4-methylumbelliferone-beta-Glc as substrate incubated for 5 mins prior to substrate addition measured after 30 to 45 mins by HPLC analysis
Outline: (§4)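 N370S/N370S patient spleen homogenate at 140 μg/well. Compound was tested at 9 concentrations, 1:2 dilutions from 50 μM. Substrate was 2 mM 4MU-Glc or the C12-BODIPY substrate at 25 μM; other conditions as the plate assay. Stopped reactions were separated on C18 HPLC with fluorescence detection: 4MU at 365/440 nm, C12-BODIPY-Cer at 506/540 nm.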

[11] = test system: T2, Lysosomal acid glucosylceramidase (Homo sapiens), P04062 [N409S]; assay: Activation of glucocerebrosidase N370S mutant using C12-BODIPY-GlcCer as substrate assessed as half-maximal activation concentration incubated for 5 mins prior to substrate addition measured after 30 to 45 mins by HPLC analysis; outline: as §4
[12] = target: T3, Lysosomal acid glucosylceramidase (Homo sapiens, UniProt P04062, N409S); assay: Inhibition of glucocerebrosidase N370S mutant in Gaucher patient spleen homogenate using 4-methylumbellifereno-Glc as substrate incubated for 5 mins prior to substrate addition measured after 30 to 45 mins by fluorimetric analysis
[13] = target: T3, Lysosomal acid glucosylceramidase; assay: Inhibition of glucocerebrosidase N370S mutant in Gaucher patient spleen homogenate using 4-methylumbellifereno-Glc as substrate incubated for 5 mins prior to substrate addition measured after 20 mins by fluorimetric analysis; type: tissue-based
[14] = target: T4, Lysosomal acid glucosylceramidase (Homo sapiens, UniProt P04062); assay: Inhibition of wild type glucocerebrosidase in human spleen homogenate using 4-methylumbellifereno-Glc as substrate incubated for 5 mins prior to substrate addition measured after 20 mins by fluorimetric analysis; type: tissue-based
T4 sequence (P04062 whole entry): T1 sequence (whole entry)

[15] = target: T3, Lysosomal acid glucosylceramidase; assay: Inhibition of glucocerebrosidase N370S mutant using 4-methylumbellifereno-Glc as substrate incubated for 5 mins prior to substrate addition measured after 20 mins by fluorimetric analysis
[16] = target: T4, Lysosomal acid glucosylceramidase; assay: Inhibition of wild type glucocerebrosidase using 4-methylumbellifereno-Glc as substrate incubated for 5 mins prior to substrate addition measured after 20 mins by fluorimetric analysis
[17] = target: T1, Lysosomal acid glucosylceramidase (Homo sapiens); assay: Activation of wild type glucocerebrosidase using 4methylumbelliferone-Glc as substrate assessed as half-maximal activation concentration incubated for 5 mins prior to substrate addition measured after 30 to 45 mins by fluorimetric analysis
Outline: (§5)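 Purified recombinant enzyme at 5 nM final: wt in citrate/KH₂PO₄ pH 5.9, N370S at pH 7, both with 0.01% Tween-20. Compound was titrated 0.5 nM to 58 μM and preincubated 5 min at room temperature. Reaction used 1 mM 4MU-Glc for 30−45 min at 37 °C and was stopped at pH 10. Read-out was fluorescence at Ex 365/Em 440 nm.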

[18] = test system: T2, Lysosomal acid glucosylceramidase (Homo sapiens), P04062 [N409S]; assay: Activation of glucocerebrosidase N370S mutant using 4methylumbelliferone-Glc as substrate assessed as half-maximal activation concentration incubated for 5 mins prior to substrate addition measured after 30 to 45 mins by fluorimetric analysis; outline: as §5
[19] = target: T1, Lysosomal acid glucosylceramidase (Homo sapiens); assay: Activation of wild type glucocerebrosidase in human spleen homogenate using 4methylumbelliferone-Glc as substrate assessed as half-maximal activation concentration incubated for 5 mins prior to substrate addition measured after 30 to 45 mins by fluorimetric analysis; type: tissue-based; outline: as §3
Liver [20] = assay: Metabolic stability in CD1 mouse liver microsomes assessed as compound remaining at 1 uM after 60 mins by LC/MS/MS analysis in absence of NADPH; type: ADME, Microsome; settings: 1 h
Outline: (§6)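 Compound at 1 μM was incubated in duplicate with CD-1 mouse liver microsomes at 37 °C in 100 mM potassium phosphate pH 7.4 with 3 mM MgCl₂, with or without 2 mM NADPH, for 60 min. Reaction was quenched in cold acidified MeCN with internal standard. Parent was quantified by LC−MS/MS as percent of time zero.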

Liver [21] = assay: Metabolic stability in CD1 mouse liver microsomes assessed as compound remaining at 1 uM after 60 mins by LC/MS/MS analysis in presence of NADPH; type: ADME, Microsome; settings: 1 h; outline: as §6

SMILES | Activity [1] | Activity [2] | Ratio [3] | Ratio (Homo sapiens) | Activity [4] | Activity [5] | Activity [6] | Activity [7] | Activity [9] | also measured
CCC(C)c1ccc(NC(=O)c2cnn3c(C(F)F)cc(C)nc23)cc1 (configuration not stated) | inactive | inactive | 3 | 3 | inactive | inactive | inactive | inactive |  | 
O=C(Nc1ccccc1Sc1ccccc1)c1cnn2c(C(F)F)cc(C3CC3)nc12 | inactive | inactive | 3 | 3 | inactive | inactive | inactive | inactive | 4.6 µM | Activity [10]: Dose-dependent effect; Activity [11]: inactive
COc1ccc(Cl)cc1Nc1nc(NCCO)nc(N2CCCC2)n1 |  |  |  |  |  |  |  |  |  | IC50 [12]: Not Active
O=S(=O)(c1ccc2ccccc2c1)N1CCN(c2nc(-c3cccs3)nc3ccccc23)CC1 |  |  |  |  |  |  |  |  |  | IC50 [13]: 0.33 µM; IC50 [14]: 0.28 µM; IC50 [15]: Not Active; IC50 [16]: 8.9 µM
CCc1ccc(NC(=O)c2cnn3c(C(F)F)cc(C)nc23)cc1 | inactive | inactive | 3 | 3 | inactive | inactive | inactive | inactive | 2.24 µM | 
S=C(NCCCc1c[nH]cn1)NCCCN(Cc1ccc(Cl)c(Cl)c1)c1ccc(Br)cn1 |  |  |  |  |  |  |  |  |  | IC50 [14]: 0.36 µM; IC50 ([15]; read-out: IC50): 2.5 µM; IC50 [16]: 0.71 µM
CCc1nnc(NC(=O)c2ccc(NS(=O)(=O)c3ccccc3)cc2)s1 |  |  |  |  |  |  |  |  |  | IC50 [12]: Not Active

Further lines, with some results ahead:

Activity [1] | Activity [2] | Ratio [3] | Ratio (Homo sapiens) | Activity [4] | Activity [5] | Activity [6] | Activity [7] | Activity [9] | SMILES | also measured
inactive | inactive |  |  |  |  |  |  | inactive | Cc1cc(C)n2ncc(C(=O)NCCCCO)c2n1 | Activity [8]: inactive
inactive | inactive | 3 | 3 | inactive | inactive | inactive | inactive | 3.66 µM | Cc1cc(C)n2ncc(C(=O)Nc3ccc(Cl)c(Cl)c3)c2n1 | Activity [17]: 14.1 µM; Activity [18]: 15.9 µM; Activity [19]: 4.47 µM
inactive | inactive |  |  |  |  |  |  | 1.46 µM | Cc1cc(C)n2ncc(C(=O)Nc3ccc(C(F)(F)F)cc3)c2n1 | Activity [10]: Dose-dependent effect; Stability (Liver [20]): 100%; Stability (Liver [21]): 83%; Activity [11]: inactive
inactive | inactive |  |  |  |  |  |  | 2.06 µM | Cc1cc(C)n2ncc(C(=O)Nc3ccc(Br)cc3)c2n1 | Activity [10]: Dose-dependent effect; Stability (Liver [20]): 86%; Stability (Liver [21]): 12%; Activity [11]: inactive
